Experimental findings from ChEMBL document CHEMBL3853311, “Deuterium-Labeled Precursor Feeding Reveals a New pABA-Containing Meroterpenoid from the Mango Pathogen Xanthomonas citri pv. mangiferaeindicae” (J Nat Prod, 2016) are described below.

Active and inactive are the calls of the source. The rule behind the calls is not given here.

A short description of data set [1]: Cytotoxicity against HEK293 cells assessed as decrease in cell viability after 48 hrs by MTT assay. The format is toxicity, cell-based. Conditions: human. In short, it runs like this:
(§1)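 Cells kept in DMEM/F12 with 10% FBS, 2 mM glutamine, penicillin/streptomycin at 37 °C, 5% CO2; exponential-phase cells seeded at 1 × 10^4/well for 24 h. Treated at 0.2, 2 and 20 μg/mL for 48 h at 37 °C; vehicle controls = 100% viability. Formazan dissolved in DMSO, read at 570 nm (620 nm reference). IC50 by four-parameter logistic fit, ≥3 independent measurements, ±95% CI.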

Data set [2] is described as follows: Cytotoxicity against human PC3 cells assessed as decrease in cell viability after 48 hrs by MTT assay. It counts as functional, cell-based. Conditions: PC-3, 48 h. In a few lines: as §1
The nature of data set [3]: Cytotoxicity against human A549 cells assessed as decrease in cell viability after 48 hrs by MTT assay. The format is functional, cell-based. Conditions: A549, 48 h. In short, it runs like this:
as §1

Data set [4] can be described thus: Cytotoxicity against human MCF7 cells assessed as decrease in cell viability after 48 hrs by MTT assay. The format is functional, cell-based. Conditions: MCF7, 48 h. In short, it runs like this:
as §1

The nature of data set [5]: Cytotoxicity against human MPanc96 cells assessed as decrease in cell viability after 48 hrs by MTT assay. Conditions: MPANC96, 48 h. It counts as functional, cell-based. In a few lines:
as §1
A general note: Formazan colour is commonly taken as a measure of viable cells.

Data set [6] is described as follows: Cytotoxicity against human Caco2 cells assessed as decrease in cell viability after 48 hrs by MTT assay. Conditions: Caco-2, 48 h. It counts as functional, cell-based. In short, it runs like this: as §1
Data set [7] in a line: Cytotoxicity against human 253JBV cells assessed as decrease in cell viability after 48 hrs by MTT assay. It counts as functional, cell-based. In a few lines:
as §1

Data set [8] can be described thus: Cytotoxicity against human HeLa cells assessed as decrease in cell viability after 48 hrs by MTT assay. It counts as functional, cell-based. In a few lines:
as §1

Data set [9] can be described thus: Cytotoxicity against human MDA-MB-231 cells assessed as decrease in cell viability after 48 hrs by MTT assay. It counts as functional, cell-based. Conditions: MDA-MB-231, 48 h. In a few lines:
as §1

A short description of data set [10]: Cytotoxicity against human U87MG cells assessed as decrease in cell viability after 48 hrs by MTT assay. It counts as functional, cell-based, U-87MG ATCC. Conditions: U-87 MG. In short, it runs like this: as §1
Data set [11] has as its system HeLa. Put plainly: Induction of autophagy in human HeLa cells assessed as decrease in p62 levels at IC50 after 24 to 48 hrs by immunoblot analysis. It counts as functional, cell-based. In short, it runs like this:
(§2)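 Cells seeded at 2.5 × 10^5/well, treated 24 h later at 1/2 IC50, IC50 and 2× IC50 (legend says 24 h, methods 48 h). Controls: MG132 4.76 μg/mL, BafA1 0.1 μg/mL, DMSO. Lysed in RIPA with protease inhibitors, BCA protein assay, 30 μg on 15% Tris/glycine SDS-PAGE. Blotted for LC3-I/II, p62 and polyubiquitinated proteins with HRP secondary and ECL detection.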
(In general: Immunoblotting shows a protein as a band on a membrane.)

In data set [12] the test system is MDA-MB-231. Put plainly: Induction of autophagy in human MDA-MB-231 cells assessed as conversion of LC3-1 to LC3-2 at IC50 to 2 times IC50 after 24 to 48 hrs by immunoblot analysis. The format is functional, cell-based. In a few lines: as §2
Data set [13] relates to MDA-MB-231. As to the kind of experiment: Induction of autophagy in human MDA-MB-231 cells assessed as decrease in p62 levels at 2 times IC50 after 24 to 48 hrs by immunoblot analysis. It counts as functional, cell-based. In a few lines:
as §2

For data set [14], the species on record is Homo sapiens. Put plainly: Induction of autophagy in human 253JBV cells assessed as vacuole formation at 20 ug/ml after 48 hrs by microscopy. It counts as functional, cell-based. In short, it runs like this: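 Bladder cells grown 48 h untreated or with 20 μg/mL test agent, then inspected for morphology and vacuoles by inverted light microscopy against the control group.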

For data set [15], the species on record is Homo sapiens. Put plainly: Induction of autophagy in human 253JBV cells assessed as conversion of LC3-1 to LC3-2 at IC50 to 2 times IC50 after 24 to 48 hrs by immunoblot analysis. It counts as functional, cell-based. In a few lines:
as §2

Data set [16] is filed under the species Homo sapiens. Put plainly: Induction of autophagy in human 253JBV cells assessed as decrease in polyubiquitinated protein levels at IC50 after 24 to 48 hrs by immunoblot analysis. The format is functional, cell-based. In short, it runs like this: as §2
The subject of data set [17] is HeLa. Put plainly: Induction of autophagy in human HeLa cells assessed as conversion of LC3-1 to LC3-2 at IC50 to 2 times IC50 after 24 to 48 hrs by immunoblot analysis. The format is functional, cell-based. In short, it runs like this:
as §2

The species entered for data set [18] is Homo sapiens. Put plainly: Induction of autophagy in human 253JBV cells assessed as decrease in p62 levels at 2 times IC50 after 24 to 48 hrs by immunoblot analysis. The format is functional, cell-based. In short, it runs like this:
as §2

Data set [19] deals with MDA-MB-231. Put plainly: Induction of autophagy in human MDA-MB-231 cells assessed as decrease in polyubiquitinated protein levels at IC50 to 2 times IC50 after 24 to 48 hrs by immunoblot analysis. The format is functional, cell-based. In a few lines:
as §2

Data set [20] deals with HeLa. As to the kind of experiment: Induction of autophagy in human HeLa cells assessed as decrease in p62 levels at IC50 after 24 to 48 hrs by immunoblot analysis.

As a reminder, the IC50 is the concentration needed to halve the response being measured. Consider `C=C1C(=O)O[C@@H]2C3O[C@]3(C)CC/C=C(\C)CC[C@@H]12` (stereo not given in full), for which the concentration for half-maximal inhibition (IC50) at 48 h in data set [1] came to 3.1 µM. For the same molecule, the IC50 worked out at 13 µM in data set [2]; 22 µM in data set [3]; 27.7 µM in [4]; 20.3 µM in data set [5]; 23.4 µM in data set [6]; 25.3 µM in data set [7]. Besides, the IC50 in data set [8] turned out to be 23.1 µM; in data set [9] it was 4.36 µM; in data set [10] it was 4.86 µM.

In the case of `C/C(=C\CC/C(C)=C/Cc1cc(C(=O)O)ccc1N)CC/C=C(\C)CC/C=C(\C)CCC(=O)O`, the result in data set [11], in data set [12], in data set [13], in [14], in data set [15] and in data set [16] was Active. Also, the outcome in data set [17], in [18], in data set [19] and in data set [20] was Active. In data set [1], the IC50 at 48 h stood at 6.45 µM. In addition, the IC50 in [2] is 42.3 µM; in [3] it was 25.8 µM; in [4], more than 42.8 µM; in [5], 36.4 µM; in data set [6], 25.9 µM; in [7], 36.5 µM. In addition, the IC50 in data set [8] is 18.2 µM; in [9], 12.9 µM; in data set [10] it was more than 42.8 µM.
